According to ChEMBL document CHEMBL1909601, “Synthesis and structure-activity relationship studies of dihydronaphthyridinediones as a novel structural class of potent and selective PDE7 inhibitors” (Bioorg Med Chem Lett, 2011):

Assays:
[1] = biological target: High affinity 3',5'-cyclic-AMP phosphodiesterase 7A (Homo sapiens, UniProt Q13946); assay: Inhibition of human recombinant PDE7A1 expressed in baculovirus infected insect Sf21 cells after 30 mins by scintillation proximity assay
Method in brief: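 Full-length human recombinant PDE7A1 produced in baculovirus-infected Sf21 cells. SPA read-out with [3H]-cAMP at 20 nM in 80 mM Tris/10 mM MgSO4, pH 7.4. Reaction run 30 min at 37 °C before bead addition and scintillation counting. Background measured without enzyme. IC50 derived.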

[2] = biological target: 3',5'-cyclic-AMP phosphodiesterase 4A (Homo sapiens, UniProt P27815); assay: Inhibition of human recombinant PDE4A4 expressed in baculovirus infected insect Sf21 cells after 30 mins by scintillation proximity assay
Sequence of 3',5'-cyclic-AMP phosphodiesterase 4A (P27815 whole entry): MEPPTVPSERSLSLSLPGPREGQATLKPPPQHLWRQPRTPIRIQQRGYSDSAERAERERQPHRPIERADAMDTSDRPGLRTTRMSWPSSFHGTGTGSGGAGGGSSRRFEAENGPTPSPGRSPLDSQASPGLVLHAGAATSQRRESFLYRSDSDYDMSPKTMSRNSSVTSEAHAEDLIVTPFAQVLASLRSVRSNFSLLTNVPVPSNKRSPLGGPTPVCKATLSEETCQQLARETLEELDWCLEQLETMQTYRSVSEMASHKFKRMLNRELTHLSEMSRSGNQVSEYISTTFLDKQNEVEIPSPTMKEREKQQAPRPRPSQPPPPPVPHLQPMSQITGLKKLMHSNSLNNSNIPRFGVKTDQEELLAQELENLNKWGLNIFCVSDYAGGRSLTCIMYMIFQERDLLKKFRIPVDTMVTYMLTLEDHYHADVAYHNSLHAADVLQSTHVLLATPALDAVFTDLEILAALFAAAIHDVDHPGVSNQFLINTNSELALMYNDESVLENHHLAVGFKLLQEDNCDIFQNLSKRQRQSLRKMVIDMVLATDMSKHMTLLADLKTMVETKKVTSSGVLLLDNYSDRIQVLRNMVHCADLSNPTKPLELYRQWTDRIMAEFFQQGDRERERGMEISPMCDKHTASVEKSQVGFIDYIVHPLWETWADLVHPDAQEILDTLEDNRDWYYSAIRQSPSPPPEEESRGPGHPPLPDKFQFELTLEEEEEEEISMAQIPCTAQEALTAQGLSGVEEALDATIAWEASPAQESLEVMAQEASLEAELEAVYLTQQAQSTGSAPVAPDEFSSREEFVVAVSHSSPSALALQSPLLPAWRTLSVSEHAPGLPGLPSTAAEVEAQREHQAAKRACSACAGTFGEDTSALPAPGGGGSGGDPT
Method in brief: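 Full-length human recombinant enzyme expressed in baculovirus-infected Sf21 cells. Scintillation proximity assay with 500 nM [3H]-cAMP substrate in 80 mM Tris/10 mM MgSO4, pH 7.4. Incubated 30 min at 37 °C, then SPA beads added and plates counted. Background taken in presence of 10 µM rolipram. IC50 reported.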

Homo sapiens = species on record: Homo sapiens; assay: Selectivity ratio of IC50 for human recombinant PDE4A4 to IC50 for human recombinant PDE7A1
Method in brief: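 Ratio of IC50 values for the two enzymes. PDE4A4 run at 500 nM [3H]-cAMP with a 10 µM rolipram background; PDE7A1 run at 20 nM [3H]-cAMP with a no-enzyme background. Both used full-length human enzymes from Sf21 cells, 30 min at 37 °C, pH 7.4 Tris/MgSO4, SPA read-out.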

Sequence of High affinity 3',5'-cyclic-AMP phosphodiesterase 7A (Q13946 whole entry): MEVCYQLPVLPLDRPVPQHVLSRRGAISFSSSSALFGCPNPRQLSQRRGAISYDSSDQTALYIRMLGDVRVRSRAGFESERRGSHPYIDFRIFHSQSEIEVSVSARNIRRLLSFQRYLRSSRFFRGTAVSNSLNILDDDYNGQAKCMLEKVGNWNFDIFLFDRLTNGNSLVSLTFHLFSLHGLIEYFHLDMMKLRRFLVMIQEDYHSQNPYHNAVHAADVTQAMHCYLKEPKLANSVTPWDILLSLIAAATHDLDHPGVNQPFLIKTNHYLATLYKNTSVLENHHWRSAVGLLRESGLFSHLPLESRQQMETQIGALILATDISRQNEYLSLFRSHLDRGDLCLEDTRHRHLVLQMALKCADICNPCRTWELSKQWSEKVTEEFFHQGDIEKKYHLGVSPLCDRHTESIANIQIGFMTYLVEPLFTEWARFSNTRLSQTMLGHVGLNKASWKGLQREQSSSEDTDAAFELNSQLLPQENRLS

| IC50 [1] [nM] | IC50 [2] [nM] | Ratio IC50 (Homo sapiens) | Compound |
| --- | --- | --- | --- |
| 18 | 156 | – | CNC(=O)c1ccc(NC(=O)c2cn(Cc3c(F)cccc3Cl)c3ccc(=O)[nH]c3c2=O)cc1 |
| 176 | > 1000 | – | O=C(O)Cc1ccc(NC(=O)c2cn(Cc3c(F)cccc3F)c3ccc(=O)[nH]c3c2=O)cc1 |
| 71 | 568 | – | O=C(Nc1ccc(OC(F)F)cc1)c1cn(Cc2c(F)cccc2F)c2ccc(=O)[nH]c2c1=O |
| 27 | > 1000 | – | CS(=O)(=O)c1ccc(NC(=O)c2cn(Cc3c(F)cccc3F)c3ccc(=O)[nH]c3c2=O)cc1 |
| 46 | 442 | – | CCN(CC)c1ccc(NC(=O)c2cn(Cc3c(F)cccc3F)c3ccc(=O)[nH]c3c2=O)cc1 |
| 317 | 3560 | – | O=C(Nc1ccc(N2CCOCC2)cc1)c1cn(Cc2c(F)c(F)cc(F)c2F)c2ccc(=O)[nH]c2c1=O |
| 24 | 362 | – | CC(=O)Nc1ccc(NC(=O)c2cn(Cc3c(F)cccc3F)c3ccc(=O)[nH]c3c2=O)cc1 |
| 59 | 1420 | 24 | CS(=O)(=O)c1cccc(NC(=O)c2cn(Cc3c(F)cccc3Cl)c3ccc(=O)[nH]c3c2=O)c1 |
| 39 | 402 | 6 | CN(C)c1ccc(NC(=O)c2cn(Cc3c(F)cccc3Cl)c3ccc(=O)[nH]c3c2=O)cc1 |
| 266 | > 1000 | – | Cc1ccccc1Cn1cc(C(=O)Nc2ccc(N3CCOCC3)cc2)c(=O)c2[nH]c(=O)ccc21 |
| 18 | 161 | 6 | CC(=O)c1ccc(NC(=O)c2cn(Cc3c(F)cccc3Cl)c3ccc(=O)[nH]c3c2=O)cc1 |
| 212 | > 1000 | – | COc1cc(NC(=O)c2cn(Cc3c(F)cccc3F)c3ccc(=O)[nH]c3c2=O)cc(OC)c1 |
| 20 | 385 | 19 | NS(=O)(=O)c1ccc(NC(=O)c2cn(Cc3c(F)cccc3Cl)c3ccc(=O)[nH]c3c2=O)cc1 |
| > 1000 | > 1000 | – | O=C(Nc1ccc(N2CCOCC2)cc1)c1cn(Cc2ccc(F)cc2F)c2ccc(=O)[nH]c2c1=O |
| 823 | 379 | – | O=C(Nc1ccc(N2CCOCC2)cc1)c1cn(Cc2c(F)cccc2F)c2cccnc2c1=O |
| 300 | > 1000 | – | O=C(Nc1ccc(C(F)(F)F)cc1)c1cn(Cc2c(F)cccc2F)c2ccc(=O)[nH]c2c1=O |
| 178 | > 1000 | – | COc1cc(NC(=O)c2cn(Cc3ccccc3Cl)c3ccc(=O)[nH]c3c2=O)cc(OC)c1OC |
| 17 | 362 | 6 | CC(=O)Nc1ccc(NC(=O)c2cn(Cc3c(F)cccc3Cl)c3ccc(=O)[nH]c3c2=O)cc1 |
| 86 | > 1000 | – | CSc1ccc(NC(=O)c2cn(Cc3c(F)cccc3F)c3ccc(=O)[nH]c3c2=O)cc1 |
| 32 | 274 | – | O=C(Nc1ccc(S(=O)(=O)Nc2nccs2)cc1)c1cn(Cc2c(F)cccc2Cl)c2ccc(=O)[nH]c2c1=O |
| 12 | 73 | 6 | CS(=O)(=O)c1ccc(NC(=O)c2cn(Cc3c(F)cccc3Cl)c3ccc(=O)[nH]c3c2=O)cc1 |

| IC50 [1] [nM] | IC50 [2] [nM] | Ratio IC50 (Homo sapiens) | Compound |
| --- | --- | --- | --- |
| 767 | > 1000 | – | O=C(Nc1ccc(N2CCOCC2)cc1)c1cn(Cc2ccccc2Cl)c2ccc(=O)[nH]c2c1=O |
| 49 | 201 | – | NC(=O)c1ccc(NC(=O)c2cn(Cc3c(F)cccc3F)c3ccc(=O)[nH]c3c2=O)cc1 |
| 124 | > 1000 | – | O=C(Nc1ccc(N2CCCCC2)cc1)c1cn(Cc2c(F)cccc2F)c2ccc(=O)[nH]c2c1=O |
| 165 | > 1000 | – | O=C(Nc1ccc(N2CCOCC2)cc1)c1cn(Cc2c(Cl)cccc2Cl)c2ccc(=O)[nH]c2c1=O |
| 22 | 506 | – | O=C(Nc1ccc(N2CCOCC2)cc1)c1cn(Cc2c(F)cccc2F)c2ccc(=O)[nH]c2c1=O |
| > 1000 | 219 | – | O=C(Nc1c(F)cccc1F)c1cn(Cc2c(F)cccc2F)c2ccc(=O)[nH]c2c1=O |
| 1070 | > 1000 | – | N#Cc1cccc(NC(=O)c2cn(Cc3c(F)cccc3F)c3ccc(=O)[nH]c3c2=O)c1 |
| 94 | 1330 | – | O=C(Nc1ccccc1)c1cn(Cc2c(F)cccc2F)c2ccc(=O)[nH]c2c1=O |
| 206 | > 1000 | – | COc1cc(NC(=O)c2cn(Cc3ccccc3F)c3ccc(=O)[nH]c3c2=O)cc(OC)c1OC |
| 104 | 477 | – | Nc1ccc(NC(=O)c2cn(Cc3c(F)cccc3F)c3ccc(=O)[nH]c3c2=O)cc1 |
| 868 | > 1000 | – | COc1cc(NC(=O)c2cn(Cc3ccc(F)cc3)c3ccc(=O)[nH]c3c2=O)cc(OC)c1OC |
| 2380 | > 5000 | – | O=C(Nc1ccc(N2CCOCC2)cc1)c1cn(Cc2ccc(F)cc2)c2ccc(=O)[nH]c2c1=O |
| 20 | 430 | – | O=C(NCc1ccncc1)c1ccc(NC(=O)c2cn(Cc3c(F)cccc3F)c3ccc(=O)[nH]c3c2=O)cc1 |
| 88 | 979 | – | COc1cc(NC(=O)c2cn(Cc3c(Cl)cccc3Cl)c3ccc(=O)[nH]c3c2=O)cc(OC)c1OC |
| > 1000 | > 1000 | – | COc1cc(NC(=O)c2cn(Cc3ccccc3Br)c3ccc(=O)[nH]c3c2=O)cc(OC)c1OC |
| 90 | > 1000 | – | O=C(Nc1ccc(OC(F)(F)F)cc1)c1cn(Cc2c(F)cccc2F)c2ccc(=O)[nH]c2c1=O |
| 686 | > 1000 | – | COc1cc(NC(=O)c2cn(Cc3ccccc3)c3ccc(=O)[nH]c3c2=O)cc(OC)c1OC |
| 200 | 1520 | – | O=C(O)c1ccc(NC(=O)c2cn(Cc3c(F)cccc3F)c3ccc(=O)[nH]c3c2=O)cc1 |
| 151 | > 1000 | – | COc1ccc(NC(=O)c2cn(Cc3c(F)cccc3F)c3ccc(=O)[nH]c3c2=O)cc1 |
| 712 | > 1000 | – | O=C(Nc1ccc(N2CCOCC2)cc1)c1cn(Cc2ccccc2)c2ccc(=O)[nH]c2c1=O |
| > 1000 | > 1000 | – | O=C(Nc1ccc(N2CCOCC2)cc1)c1cn(Cc2ccc(OC(F)(F)F)cc2)c2ccc(=O)[nH]c2c1=O |

| IC50 [1] [nM] | IC50 [2] [nM] | Ratio IC50 (Homo sapiens) | Compound |
| --- | --- | --- | --- |
| 66 | 471 | – | CN(C)c1ccc(NC(=O)c2cn(Cc3c(F)cccc3F)c3ccc(=O)[nH]c3c2=O)cc1 |
| 10 | 90 | 6 | NC(=O)c1ccc(NC(=O)c2cn(Cc3c(F)cccc3Cl)c3ccc(=O)[nH]c3c2=O)cc1 |
| 18 | 516 | – | COc1cc(NC(=O)c2cn(Cc3c(F)cccc3F)c3ccc(=O)[nH]c3c2=O)cc(OC)c1OC |
| > 5000 | > 5000 | – | COc1ccc2c(n1)c(=O)c(C(=O)Nc1ccc(N3CCOCC3)cc1)cn2Cc1c(F)cccc1F |
| 44 | 580 | 6 | NC(=O)c1cccc(NC(=O)c2cn(Cc3c(F)cccc3Cl)c3ccc(=O)[nH]c3c2=O)c1 |
| > 1000 | > 1000 | – | O=C(Nc1ccc(N2CCOCC2)cc1)c1cn(Cc2cc(F)cc(F)c2)c2ccc(=O)[nH]c2c1=O |
| 179 | > 1000 | – | O=C(Nc1ccc(F)cc1)c1cn(Cc2c(F)cccc2F)c2ccc(=O)[nH]c2c1=O |
| 29 | 560 | – | CNC(=O)c1ccc(NC(=O)c2cn(Cc3c(F)cccc3F)c3ccc(=O)[nH]c3c2=O)cc1 |
| 96 | > 1000 | – | N#Cc1ccc(NC(=O)c2cn(Cc3c(F)cccc3F)c3ccc(=O)[nH]c3c2=O)cc1 |
| 33 | > 1000 | – | COc1cc(NC(=O)c2cn(Cc3c(F)cccc3Cl)c3ccc(=O)[nH]c3c2=O)cc(OC)c1OC |
| > 1000 | > 1000 | – | O=C(Nc1ccc(N2CCOCC2)cc1)c1cn(Cc2ccccc2C(F)(F)F)c2ccc(=O)[nH]c2c1=O |
| 25 | 481 | – | O=C(Nc1ccc(S(=O)(=O)Nc2nccs2)cc1)c1cn(Cc2c(F)cccc2F)c2ccc(=O)[nH]c2c1=O |
| 29 | > 1000 | – | CC(=O)c1ccc(NC(=O)c2cn(Cc3c(F)cccc3F)c3ccc(=O)[nH]c3c2=O)cc1 |
| 34 | 458 | – | NS(=O)(=O)c1ccc(NC(=O)c2cn(Cc3c(F)cccc3F)c3ccc(=O)[nH]c3c2=O)cc1 |
| 192 | > 1000 | – | COc1cc(NC(=O)c2cn(Cc3ccc(F)cc3Cl)c3ccc(=O)[nH]c3c2=O)cc(OC)c1OC |
| 105 | > 1000 | – | O=C(Nc1ccc(O)cc1)c1cn(Cc2c(F)cccc2F)c2ccc(=O)[nH]c2c1=O |
| 188 | 1060 | – | O=C(Nc1ccc(C(=O)N2CCOCC2)cc1)c1cn(Cc2c(F)cccc2F)c2ccc(=O)[nH]c2c1=O |
| 34 | > 1000 | – | COc1ccc(NC(=O)c2cn(Cc3c(F)cccc3Cl)c3ccc(=O)[nH]c3c2=O)cc1Cl |
| 82 | 994 | – | CNc1ccc(NC(=O)c2cn(Cc3c(F)cccc3F)c3ccc(=O)[nH]c3c2=O)cc1 |
